Data reported in ChEMBL document CHEMBL1147862, “Studies on synthesis and pharmacological activities of 3,6-disubstituted-1,2,4-triazolo[3,4-b]-1,3,4-thiadiazoles and their dihydro analogues” (2007).

How the values were obtained:
Format in all cases: functional
Bacillus subtilis [1] = test: Antibacterial activity against Bacillus subtilis at 20 ug/ml by agar plate diffusion technique; details: read-out: IZ
Rattus norvegicus [2] = test: Antiinflammatory activity in Wistar Albino rat assessed as inhibition of carrageenan-induced paw oedema at 20 mg/kg after 2 hrs relative to control
Method in brief: (§1)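 Wistar albino rats, 150–200 g, six per group, dosed orally with a 20 mg/kg suspension; control gets 0.1 ml 1% gum acacia. After 30 min, 0.1 ml 1% carrageenan in saline is injected subplantar into the right hind paw. Paw volume is read by plethysmograph at 0–4 h. Inhibition = 100(1 − Vtest/Vcontrol) on mean volume increase.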

Mus musculus [3] = test: Analgesic activity in Swiss mouse assessed as increase in reaction time at 20 mg/kg, po after 60 mins by Eddy's hot plate technique
Method in brief: (§2)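 Swiss mice of either sex, 25–35 g, placed one at a time on a hot plate held at 55 °C. End point is paw licking or jumping, whichever comes first, with a 15 s cut-off to avoid paw injury. Reaction time is recorded and reported as percent increase in reaction time.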

Pseudomonas aeruginosa [4] = test: Antibacterial activity against Pseudomonas aeruginosa at 30 ug/ml by agar plate diffusion technique; details: read-out: IZ
Rattus norvegicus [5] = test: Antiinflammatory activity in Wistar Albino rat assessed as inhibition of carrageenan-induced paw oedema at 20 mg/kg after 4 hrs relative to control; method in brief: as §1
Staphylococcus aureus [6] = test: Antibacterial activity against Staphylococcus aureus at 30 ug/ml by agar plate diffusion technique; details: read-out: IZ
Candida albicans [7] = test: Antifungal activity against Candida albicans at 10 ug/ml by paper disc method; details: read-out: IZ
Aspergillus niger [8] = test: Antifungal activity against Aspergillus niger at 20 ug/ml by paper disc method; details: read-out: IZ
Aspergillus niger [9] = test: Antifungal activity against Aspergillus niger at 30 ug/ml by paper disc method; details: read-out: IZ
Candida albicans [10] = test: Antifungal activity against Candida albicans at 20 ug/ml by paper disc method; details: read-out: IZ
Staphylococcus aureus [11] = test: Antibacterial activity against Staphylococcus aureus at 20 ug/ml by agar plate diffusion technique; details: read-out: IZ
Aspergillus niger [12] = test: Antifungal activity against Aspergillus niger at 10 ug/ml by paper disc method; details: read-out: IZ
Escherichia coli [13] = test: Antibacterial activity against Escherichia coli at 10 ug/ml by agar plate diffusion technique; details: read-out: IZ
Rattus norvegicus [14] = test: Antiinflammatory activity in Wistar Albino rat assessed as inhibition of carrageenan-induced paw oedema at 20 mg/kg after 3 hrs relative to control; method in brief: as §1
Rattus norvegicus [15] = test: Antiinflammatory activity in Wistar Albino rat assessed as inhibition of carrageenan-induced paw oedema at 20 mg/kg after 1 hr relative to control; method in brief: as §1
Bacillus subtilis [16] = test: Antibacterial activity against Bacillus subtilis at 10 ug/ml by agar plate diffusion technique; details: read-out: IZ
Escherichia coli [17] = test: Antibacterial activity against Escherichia coli at 30 ug/ml by agar plate diffusion technique; details: read-out: IZ
Staphylococcus aureus [18] = test: Antibacterial activity against Staphylococcus aureus at 10 ug/ml by agar plate diffusion technique; details: read-out: IZ
Pseudomonas aeruginosa [19] = test: Antibacterial activity against Pseudomonas aeruginosa at 20 ug/ml by agar plate diffusion technique; details: read-out: IZ
Mus musculus [20] = test: Analgesic activity in Swiss mouse assessed as increase in reaction time at 20 mg/kg, po after 30 mins by Eddy's hot plate technique; method in brief: as §2
Candida albicans [21] = test: Antifungal activity against Candida albicans at 30 ug/ml by paper disc method; details: read-out: IZ
Bacillus subtilis [22] = test: Antibacterial activity against Bacillus subtilis at 30 ug/ml by agar plate diffusion technique; details: read-out: IZ
Mus musculus [23] = test: Analgesic activity in Swiss mouse assessed as increase in reaction time at 20 mg/kg, po after 90 mins by Eddy's hot plate technique; method in brief: as §2
Pseudomonas aeruginosa [24] = test: Antibacterial activity against Pseudomonas aeruginosa at 10 ug/ml by agar plate diffusion technique; details: read-out: IZ
Escherichia coli [25] = test: Antibacterial activity against Escherichia coli at 20 ug/ml by agar plate diffusion technique; details: read-out: IZ

COc1ccc(Cc2nnc3sc(-c4cc(O)nc(O)c4)nn23)cc1OC
zone of inhibition at 20 µg/mL (Bacillus subtilis [1]): 8.12 mm | inhibition in vivo at 20 mg/kg (Rattus norvegicus [2]): 12.9% | Activity (Mus musculus [3]): 14.1% | zone of inhibition at 30 µg/mL (Pseudomonas aeruginosa [4]): 13.1 mm | inhibition in vivo at 20 mg/kg (Rattus norvegicus [5]): 20.8% | zone of inhibition at 30 µg/mL (Staphylococcus aureus [6]): 13.9 mm | zone of inhibition at 10 µg/mL (Candida albicans [7]): 3.82 mm | zone of inhibition at 20 µg/mL (Aspergillus niger [8]): 7.84 mm | zone of inhibition at 30 µg/mL (Aspergillus niger [9]): 11.9 mm | zone of inhibition at 20 µg/mL (Candida albicans [10]): 6.82 mm | zone of inhibition at 20 µg/mL (Staphylococcus aureus [11]): 8.93 mm | zone of inhibition at 10 µg/mL (Aspergillus niger [12]): 4.16 mm | zone of inhibition at 10 µg/mL (Escherichia coli [13]): 4.26 mm | inhibition in vivo at 20 mg/kg (Rattus norvegicus [14]): 17.1% | inhibition in vivo at 20 mg/kg (Rattus norvegicus [15]): 10.5% | zone of inhibition at 10 µg/mL (Bacillus subtilis [16]): 4.58 mm | zone of inhibition at 30 µg/mL (Escherichia coli [17]): 13.3 mm | zone of inhibition at 10 µg/mL (Staphylococcus aureus [18]): 4.61 mm | zone of inhibition at 20 µg/mL (Pseudomonas aeruginosa [19]): 8.9 mm | Activity (Mus musculus [20]): 5.71% | zone of inhibition at 30 µg/mL (Candida albicans [21]): 13.9 mm | zone of inhibition at 30 µg/mL (Bacillus subtilis [22]): 13.9 mm | Activity (Mus musculus [23]): 23.45% | zone of inhibition at 10 µg/mL (Pseudomonas aeruginosa [24]): 4.63 mm | zone of inhibition at 20 µg/mL (Escherichia coli [25]): 8.1 mm

COc1ccc(Cc2nnc3sc(-c4ccnc(F)c4)nn23)cc1OC
zone of inhibition at 20 µg/mL (Bacillus subtilis [1]): 14.4 mm | inhibition in vivo at 20 mg/kg (Rattus norvegicus [2]): 14.3% | Activity (Mus musculus [3]): 10.3% | zone of inhibition at 30 µg/mL (Pseudomonas aeruginosa [4]): 19.3 mm | inhibition in vivo at 20 mg/kg (Rattus norvegicus [5]): 21.5% | zone of inhibition at 30 µg/mL (Staphylococcus aureus [6]): 19.2 mm | zone of inhibition at 10 µg/mL (Candida albicans [7]): 8.14 mm | zone of inhibition at 20 µg/mL (Aspergillus niger [8]): 12.4 mm | zone of inhibition at 30 µg/mL (Aspergillus niger [9]): 21 mm | zone of inhibition at 20 µg/mL (Candida albicans [10]): 14.8 mm | zone of inhibition at 20 µg/mL (Staphylococcus aureus [11]): 13.8 mm | zone of inhibition at 10 µg/mL (Aspergillus niger [12]): 7.14 mm | zone of inhibition at 10 µg/mL (Escherichia coli [13]): 7.96 mm | inhibition in vivo at 20 mg/kg (Rattus norvegicus [14]): 16.7% | inhibition in vivo at 20 mg/kg (Rattus norvegicus [15]): 11.1% | zone of inhibition at 10 µg/mL (Bacillus subtilis [16]): 7.64 mm | zone of inhibition at 30 µg/mL (Escherichia coli [17]): 19.3 mm | zone of inhibition at 10 µg/mL (Staphylococcus aureus [18]): 7.1 mm | zone of inhibition at 20 µg/mL (Pseudomonas aeruginosa [19]): 14.9 mm | Activity (Mus musculus [20]): 2.83% | zone of inhibition at 30 µg/mL (Candida albicans [21]): 21.7 mm | zone of inhibition at 30 µg/mL (Bacillus subtilis [22]): 19.3 mm | Activity (Mus musculus [23]): 22.66% | zone of inhibition at 10 µg/mL (Pseudomonas aeruginosa [24]): 8.21 mm | zone of inhibition at 20 µg/mL (Escherichia coli [25]): 14.4 mm

COc1ccc(Cc2nnc3sc(Cc4c[nH]c5ccccc45)nn23)cc1OC
zone of inhibition at 20 µg/mL (Bacillus subtilis [1]): 7.32 mm | inhibition in vivo at 20 mg/kg (Rattus norvegicus [2]): 26.8% | Activity (Mus musculus [3]): 25% | zone of inhibition at 30 µg/mL (Pseudomonas aeruginosa [4]): 12.4 mm | inhibition in vivo at 20 mg/kg (Rattus norvegicus [5]): 28.5% | zone of inhibition at 30 µg/mL (Staphylococcus aureus [6]): 12.2 mm | zone of inhibition at 10 µg/mL (Candida albicans [7]): 4.1 mm | zone of inhibition at 20 µg/mL (Aspergillus niger [8]): 9.62 mm | zone of inhibition at 30 µg/mL (Aspergillus niger [9]): 11.1 mm | zone of inhibition at 20 µg/mL (Candida albicans [10]): 7.46 mm | zone of inhibition at 20 µg/mL (Staphylococcus aureus [11]): 7.38 mm | zone of inhibition at 10 µg/mL (Aspergillus niger [12]): 5.24 mm | zone of inhibition at 10 µg/mL (Escherichia coli [13]): 4.9 mm | inhibition in vivo at 20 mg/kg (Rattus norvegicus [14]): 28.3% | inhibition in vivo at 20 mg/kg (Rattus norvegicus [15]): 16.1% | zone of inhibition at 10 µg/mL (Bacillus subtilis [16]): 4.33 mm | zone of inhibition at 30 µg/mL (Escherichia coli [17]): 12.5 mm | zone of inhibition at 10 µg/mL (Staphylococcus aureus [18]): 4.59 mm | zone of inhibition at 20 µg/mL (Pseudomonas aeruginosa [19]): 8.23 mm | Activity (Mus musculus [20]): 13.16% | zone of inhibition at 30 µg/mL (Candida albicans [21]): 10.2 mm | zone of inhibition at 30 µg/mL (Bacillus subtilis [22]): 12.7 mm | Activity (Mus musculus [23]): 31.88% | zone of inhibition at 10 µg/mL (Pseudomonas aeruginosa [24]): 4.25 mm | zone of inhibition at 20 µg/mL (Escherichia coli [25]): 8.22 mm

Cc1occc1-c1nnc2sc(-c3cc(-c4ccccc4)nc4ccccc34)nn12
zone of inhibition at 20 µg/mL (Bacillus subtilis [1]): 11.8 mm | inhibition in vivo at 20 mg/kg (Rattus norvegicus [2]): 14.5% | Activity (Mus musculus [3]): 14.48% | zone of inhibition at 30 µg/mL (Pseudomonas aeruginosa [4]): 17.3 mm | inhibition in vivo at 20 mg/kg (Rattus norvegicus [5]): 24.4% | zone of inhibition at 30 µg/mL (Staphylococcus aureus [6]): 17.5 mm | zone of inhibition at 10 µg/mL (Candida albicans [7]): 6.27 mm | zone of inhibition at 20 µg/mL (Aspergillus niger [8]): 11 mm | zone of inhibition at 30 µg/mL (Aspergillus niger [9]): 17.7 mm | zone of inhibition at 20 µg/mL (Candida albicans [10]): 14.8 mm | zone of inhibition at 20 µg/mL (Staphylococcus aureus [11]): 12.7 mm | zone of inhibition at 10 µg/mL (Aspergillus niger [12]): 5.92 mm | zone of inhibition at 10 µg/mL (Escherichia coli [13]): 7.64 mm | inhibition in vivo at 20 mg/kg (Rattus norvegicus [14]): 16.4% | inhibition in vivo at 20 mg/kg (Rattus norvegicus [15]): 11.8% | zone of inhibition at 10 µg/mL (Bacillus subtilis [16]): 6.16 mm | zone of inhibition at 30 µg/mL (Escherichia coli [17]): 17.4 mm | zone of inhibition at 10 µg/mL (Staphylococcus aureus [18]): 6.18 mm | zone of inhibition at 20 µg/mL (Pseudomonas aeruginosa [19]): 12 mm | Activity (Mus musculus [20]): 4.86% | zone of inhibition at 30 µg/mL (Candida albicans [21]): 19.4 mm | zone of inhibition at 30 µg/mL (Bacillus subtilis [22]): 16.9 mm | Activity (Mus musculus [23]): 21.1% | zone of inhibition at 10 µg/mL (Pseudomonas aeruginosa [24]): 7.12 mm | zone of inhibition at 20 µg/mL (Escherichia coli [25]): 13.2 mm
